Screening results (PubChem)
Only some compounds are listed: those with a hit (about 3.1% of all), similar ones and a draw of the others.
HSF1 inhib: HSF1 inhibition; NIH3T3-HGL HSE-luciferase, MG132-induced, luminescence 8 h; stronger effect = lower value; activity change, negative = inhibition, % at 7.5 µM (by protocol); hit rate 0.77% among 300,000; AID 2098;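 active = more than half of replicate wells show activity change below -50%, luminescence cut by over half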;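 note: luciferase reports HSF-1 transcriptional activity via heat shock element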
Hsp70 activator: Hsp70 transcriptional activation, primary screen. HeLa Hsp70 promoter luciferase reporter, luminescence; scaled: vehicle 0, proteasome-inhibitor control 100%. activation, % at 10 µM. hit rate 0.04% among 200,000. AID 1203;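 active = activation above the mean across all tested compounds plus 3 SD, cutoff set per campaign, cut at about 5.5% in these data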
HKDC1 inh: HKDC1 (human) hexokinase inhibition | AID 493160 | recombinant HKDC1, G6PDH/diaphorase resazurin coupled fluorescence | Q2TB90 | inhibition, % at 20 µM | hit rate 0.16% among 340,000;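 active = inhibition above about 35% when tested at 20 µM, limit read from the data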
Target sequence (Q2TB90 whole entry, looked up): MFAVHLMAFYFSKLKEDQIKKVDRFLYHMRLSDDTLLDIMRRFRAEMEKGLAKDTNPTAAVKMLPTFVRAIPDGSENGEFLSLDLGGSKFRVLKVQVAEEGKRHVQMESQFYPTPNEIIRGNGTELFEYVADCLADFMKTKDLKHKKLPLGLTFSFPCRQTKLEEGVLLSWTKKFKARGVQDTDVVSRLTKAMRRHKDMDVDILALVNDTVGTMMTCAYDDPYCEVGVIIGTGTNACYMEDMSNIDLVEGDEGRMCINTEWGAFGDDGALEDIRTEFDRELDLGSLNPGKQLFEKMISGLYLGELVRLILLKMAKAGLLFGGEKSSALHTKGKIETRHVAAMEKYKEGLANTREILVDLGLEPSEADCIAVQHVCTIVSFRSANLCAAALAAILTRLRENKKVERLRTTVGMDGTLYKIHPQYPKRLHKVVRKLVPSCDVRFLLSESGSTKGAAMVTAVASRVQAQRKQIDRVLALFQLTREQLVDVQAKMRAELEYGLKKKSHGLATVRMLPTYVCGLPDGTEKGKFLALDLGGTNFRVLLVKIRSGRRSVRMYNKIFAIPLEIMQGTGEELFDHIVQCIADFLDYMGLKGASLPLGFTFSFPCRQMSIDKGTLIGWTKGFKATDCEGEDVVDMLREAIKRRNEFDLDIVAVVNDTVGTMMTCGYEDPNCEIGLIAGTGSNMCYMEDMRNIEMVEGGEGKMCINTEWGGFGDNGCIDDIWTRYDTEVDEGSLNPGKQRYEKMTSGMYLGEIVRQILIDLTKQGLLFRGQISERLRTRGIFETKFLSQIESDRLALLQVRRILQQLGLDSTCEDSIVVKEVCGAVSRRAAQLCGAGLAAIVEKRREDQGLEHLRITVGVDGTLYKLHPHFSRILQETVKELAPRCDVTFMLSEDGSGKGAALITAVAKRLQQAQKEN
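Assay system – recombinant HKDC1 (HK5) hexokinase enzyme, produced in-house · Input – HKDC1 at 5 µg/mL · Reagent – glucose plus 1 mM ATP as hexokinase substrates · Timing – 90 min reaction incubation at room temperature, dark · Measured by – G6PDH/diaphorase-coupled fluorescence, 1 mM NADP, 100 µM resazurin, 525/613 nm · Benchmarks – DMSO-enzyme wells negative, buffer-substituted wells positive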
HSF-1 act: increases HSF-1 driven luciferase reporter signal | NIH3T3-HGL HSF-1 luciferase reporter, MG132, 8 h; 100% = twice DMSO control signal | activation, % at 9 µM | hit rate 1.7% among 300,000 | AID 504408;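 active = mean replicate activation of at least 50% with a set share of replicates each reaching 50%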
HSP90 refold inh: inhibitors of HSP90 luciferase refolding in rabbit reticulocyte lysate; AID 1789; inhibition, % at 5.6 µM; hit rate 0.91% among 290,000; luciferase refolding luminescence, 3 h;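 active = inhibition above the screen-wide mean plus 3 SD, computed separately per campaign, cut at about 16% in these data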;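 note: inhibitors lower the luminescence because luciferase stays unfolded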
Tb hexokinase: T. brucei hexokinase 1 inhibition; inhibition, % at 10 µM; hit rate 0.11% among 220,000; recombinant TbHK1, G6PDH-coupled NADH A340;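 active = inhibition of 50% or more in the single-dose primary screen; inactive = inhibition below 50%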
Large screens that a line does not name were inactive.

O=C(N/N=C/c1cc([N+](=O)[O-])ccc1O)C12CC3CC(CC(C3)C1)C2	none
COC(=O)C1=C(C(=O)OC)[C@@H]2N(Cc3ccccc3)c3ccccc3[C@@]23C[C@@H](C(=O)OC)N(C(C)=O)C3=N1	none (no result: Hsp70 activator, HSP90 refold inh)
Cc1nc(SCC(=O)Nc2nc3ccccc3s2)c(C#N)c(C)c1C	HSF1 inhib -92.1, HSP90 refold inh 67.9
Nc1cc(C(=O)OCC(=O)NNC(=O)c2cccs2)ccc1Cl	none (no result: Hsp70 activator, HSP90 refold inh, Tb hexokinase)
CCc1cc(C)cc(OCCNC(=O)c2cncc(Br)c2)c1	HSF1 inhib -61.5
Cc1nc(-c2ccc(NC(=O)Cc3ccccc3)cc2)cs1	HSF-1 act 57.5 (no result: Hsp70 activator, Tb hexokinase)
O=C(OCc1ccccc1)N(CCCCN(CCCNCc1ccccc1)C(=O)OCc1ccccc1)CCCNCc1ccccc1	none (no result: HSF1 inhib, Hsp70 activator, HSF-1 act, HSP90 refold inh, Tb hexokinase)
CCN(CC)c1ccc(/C=N/n2c(C)nc3ccccc3c2=O)cc1	none (no result: Hsp70 activator, Tb hexokinase)
COc1ccc2[nH]c(=O)c(CN(C(=O)C(C)C)c3ccccc3OC)cc2c1	none (no result: Hsp70 activator, Tb hexokinase)
COc1ccc(C(=O)OCC2CC(c3ccccc3)=NO2)cc1OC (configuration not stated)	none
Cc1cc(C)cc(Oc2coc3cc(OC(=O)c4cccs4)ccc3c2=O)c1	none
Cc1ccc(CN(C)C(=O)C2CCC(=O)N(CCc3ccccc3)C2)o1 (configuration not stated)	HSF-1 act 195 (no result: Hsp70 activator, Tb hexokinase)
COc1ccc(C(=O)Nc2nnc(SCC(=O)Nc3ccc(NC(C)=O)cc3)s2)c(OC)c1	none (no result: Hsp70 activator, Tb hexokinase)
O=C(N/N=C/c1ccncc1)c1cccc(N/N=C/c2ccncc2)c1	none
O=S(=O)(Cc1noc(-c2ccccc2Cl)n1)c1ccccn1	HSF-1 act 61.2 (no result: Hsp70 activator)
CC1CCCCN1CC(=O)Nc1ccccc1Sc1ccccc1 (configuration not stated)	HSF1 inhib -59.4
COc1ccc(Nc2cc(Nc3cc(OC)c(OC)c(OC)c3)ncn2)cc1	none (no result: Hsp70 activator, Tb hexokinase)
Cc1ccc(N2C(=O)C3CC(c4ccccc4)=C4C5C=CC(C6C(=O)N(c7ccc(C)cc7)C(=O)C56)C4C3C2=O)cc1 (configuration not stated)	none
COc1ccc(NC(=O)CN(C)C(=O)c2cccc(S(=O)(=O)N3CCN(c4ccc(F)cc4)CC3)c2)cc1	none (no result: HSF1 inhib, Hsp70 activator, HSF-1 act, HSP90 refold inh, Tb hexokinase)
Nc1nc(CCl)nc(Nc2ccc3ccccc3c2)n1	HSF-1 act 111 (no result: Hsp70 activator)
CCC1(c2ccccc2)NC(=O)N(CC(=O)NNC(=O)c2ccc(F)cc2)C1=O (configuration not stated)	none (no result: HSF1 inhib, Hsp70 activator, HSF-1 act, HSP90 refold inh, Tb hexokinase)
COc1ccccc1CN1CC(C(=O)NCCN2CCNC2=O)CCC1=O (configuration not stated)	HSF1 inhib -73 (no result: Hsp70 activator, Tb hexokinase)
COc1ccc(C(=O)NC(=S)Nc2ccc(CN3CCCCC3)cc2)cc1Cl	HSF-1 act 59
Cc1ccc(NC(=O)COC(=O)c2ccc(-n3cccn3)cc2)cc1C	none (no result: HSF1 inhib, Hsp70 activator, HSF-1 act, HSP90 refold inh, Tb hexokinase)
CN(Cc1ccccc1)S(=O)(=O)c1ccc(Cl)c(C(=O)O)c1	none
COc1cccc(N2CCN(C(=S)Nc3cc(C)cc(C)c3)CC2)c1	HSF1 inhib -52.3
O=C(COC(=O)c1ccc([N+](=O)[O-])cc1Cl)Nc1cccnc1Cl	none (no result: Hsp70 activator, HSP90 refold inh, Tb hexokinase)
Cc1cc(NC(=O)CSc2nc3c(sc4ccccc43)c(=O)n2CCCN2CCOCC2)n[nH]1	HSF-1 act 64.1
CN1CCN(C(=O)CN2C(=O)COc3ccc(S(=O)(=O)N4CCOCC4)cc32)CC1	none (no result: Hsp70 activator, Tb hexokinase)
CC1Oc2ccccc2N(CC(=O)NCc2ccccc2)C1=O (configuration not stated)	HSF1 inhib -87.6
COC(=O)c1cc(S(=O)(=O)N2CCCC2=O)c(Cl)cc1Cl	none (no result: Hsp70 activator, Tb hexokinase)
CCn1c2ccccc2c2cc(NC(=O)CSc3nnc(-c4cccc(OC)c4)n3N)ccc21	HSF-1 act 57.8
Cc1nc2ccccc2n1CC(O)COCC1CC=CCC1 (configuration not stated)	HSF-1 act 87
O=C(Cc1cccs1)NCCS(=O)(=O)N1CCN(c2ccccc2F)CC1	none (no result: Hsp70 activator, HSP90 refold inh, Tb hexokinase)
CCCC(=O)NC(c1ccccc1OC)c1ccc2cccnc2c1O (configuration not stated)	HSP90 refold inh 24
COc1ccc(C2Nc3ccccc3C(=O)N2NS(=O)(=O)c2ccc(C)cc2)cc1 (configuration not stated)	HSF-1 act 57
Cc1cc(Br)ccc1NC(=O)C1CCN(S(=O)(=O)c2cnc[nH]2)CC1	none (no result: Hsp70 activator, Tb hexokinase)
COC(=O)c1ccsc1NC(=O)CCc1ccccc1	HSF-1 act 67.5 (no result: Hsp70 activator, Tb hexokinase)
NC(=O)c1ccc(NC(=O)CC23CC4CC(CC(Br)(C4)C2)C3)cc1	HSF-1 act 76 (no result: Hsp70 activator, Tb hexokinase)
O=C(Nc1ccc2c(c1)OCCO2)C(=S)NCc1ccccc1	HSF-1 act 68.1
Cc1nc(NC(=O)c2ccc(Cl)cc2)sc1-c1csc(Nc2cccc(F)c2)n1	HSP90 refold inh 68.7 (no result: HKDC1 inh)
Cc1cc(NC(=O)c2ccc(Cl)cc2)cc(C)c1OCC(=O)N1CCOCC1	HSF-1 act 54 (no result: Hsp70 activator, Tb hexokinase)
CN(CC(=O)Nc1cccc(F)c1)C(=O)Cn1cnc2c1c(=O)n(C)c(=O)n2C	none (no result: Hsp70 activator, HSP90 refold inh, Tb hexokinase)
COc1ccc2nc3cc(Cl)ccc3c(Nc3cc(C(C)C)c(O)cc3C)c2c1	HSF-1 act 187 (no result: Hsp70 activator)
COc1ccc(C(C)NC(=O)Cc2ccc(Br)cc2)cc1 (configuration not stated)	HSF-1 act 61
O=C(Cc1cccc2ccccc12)NCCc1ccccc1	none (no result: Hsp70 activator, Tb hexokinase)
C(=C\c1ccccc1)/CSc1nc2ncccc2[nH]1	HSF-1 act 71.5 (no result: Hsp70 activator)
Cc1cc(C)cc(NC(=O)CN2C(=O)NC(C)(c3ccccc3)C2=O)c1 (configuration not stated)	HSF-1 act 86
CCN(CC)S(=O)(=O)c1ccc(/C=C/C(=O)Nc2cccc(F)c2)cc1	HSF-1 act 67
Cc1cc(C(=O)Nc2ccc3c(c2)OCCO3)c2ccccc2n1	none
COc1cccc(OC)c1C(=O)Nc1ccccc1C(=O)N1CCCCCC1	none (no result: Hsp70 activator, Tb hexokinase)
CC1=CC(=C2C(=O)c3ccccc3C2=O)C=C(C)O1	none
COC(=O)c1ccc(NC(=O)Cn2nc(-c3ccncc3)nc2SCC(=O)Nc2nccs2)cc1	none
O=C(NCC1COc2ccccc2O1)c1ccc(Cl)c(S(=O)(=O)N2CCCC2)c1 (configuration not stated)	none (no result: HSF1 inhib, Hsp70 activator, HSF-1 act, HSP90 refold inh, Tb hexokinase)
O=C(/C=C/Sc1ccccc1)c1ccc(Cl)cc1	HSF-1 act 161
COc1ccc(/C=C(\C#N)C(=O)Nc2cccc(C)n2)cc1	HSF-1 act 71 (no result: Hsp70 activator, Tb hexokinase)
COc1ccc(C(C(=O)NC2CCCC2)N(Cc2ccccc2)C(=O)c2snc(C(N)=O)c2N)cc1OC (configuration not stated)	HSF-1 act 52 (no result: Hsp70 activator, Tb hexokinase)
Cc1ccc(S(=O)(=O)NC(CC(C)C)C(=O)N2CCN(C/C=C/c3ccccc3)CC2)cc1 (configuration not stated)	none (no result: HSF1 inhib, Hsp70 activator, HSF-1 act, HSP90 refold inh, Tb hexokinase)
Cc1ccc(-c2noc(C3CCCCC3)n2)cc1	none
CCOC(=O)c1c(NC(=S)N2CCCCC2)sc2c1CCN(C(=O)OCC)C2	HSF-1 act 121 (no result: Hsp70 activator)
CC(C)c1ccc(NC(=O)CCNC(=O)N2CC(=O)Nc3ccccc32)cc1	none (no result: Hsp70 activator, Tb hexokinase)
Cc1ccc(S(=O)(=O)N2CCCCC2)cc1NC(=O)COC(=O)CN1C(=O)NC2(CC(C)CC(C)(C)C2)C1=O (configuration not stated)	none (no result: HSF1 inhib, Hsp70 activator, HSF-1 act, HSP90 refold inh, Tb hexokinase)
